# Assay results taken from paper PMC8165011 (European journal of medicinal chemistry, 2021).
# Like-named read-outs stand apart in the source and are kept apart here.
# Columns and labels:
# Assay type in all cases: cell-based
# [1] = tested on: S. aureus ATCC 25923 (Sa23), antibiotic susceptible; experiment: MIC assay
# [2] = tested on: S. aureus BAA-2312 (Sa12), antibiotic-resistant; experiment: MIC assay
# [3] = tested on: S. aureus ATCC 33591 (Sa91); experiment: MIC assay
# [4] = tested on: S. aureus ATCC 700699 (Sa99); experiment: MIC assay; settings: for MIC Sa99: S. aureus ATCC 700699
# [5] = tested on: S. aureus ATCC 33592 (Sa92); experiment: MIC assay
# [6] = tested on: S. epidermidis ATCC 700296 (Se); experiment: MIC assay
# [7] = tested on: Bacillus subtilis ATCC 6623 (Bs); experiment: MIC assay
# [8] = tested on: vancomycin-resistant E. faecium ATCC 700221 (Ef21); experiment: MIC assay
# [9] = tested on: antibiotic susceptible E. faecalis ATCC 29212 (Ef12); experiment: MIC assay; settings: for MIC Efl2: E. faecalis ATCC 29212; for MIC: Enterococcus faecalis, ATCC29212, read-out: MIC Efl2
# [10] = tested on: tested Gram-positive strains; experiment: MIC assay, summary over the tested Gram-positive strains; settings: for antimicrobial activity (in words): tested Gram-positive strains
# Summary of the method: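 CLSI standard broth microdilution. Test compound started at 50 µg/ml and serially diluted 2-fold. Run in triplicate.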
# [11] = tested on: S. aureus and E. faecalis biofilms; experiment: Biofilm inhibition and destruction at 4x and 8xMIC; settings: 4x and 8xMIC (data not shown)
# [12] = tested on: E. faecalis clinical isolates (VRE); experiment: MIC against clinical isolates of E. faecalis; settings: Enterococcus faecalis, VRE
# [13] = tested on: E. faecium clinical isolates (VRE); experiment: MIC against clinical isolates of E. faecium; settings: Enterococcus faecium, VRE
# [14] = tested on: S. aureus clinical isolates (MSSA, MRSA); experiment: MIC against clinical isolates of S. aureus; settings: Staphylococcus aureus, MRSA|MSSA
# [15] = tested on: S. aureus ATCC 25923 (MSSA); experiment: Multistep
# [16] = tested on: S. aureus ATCC 700699 (MRSA); experiment: Multistep; settings: within two weeks of the start
# [17] = tested on: S. aureus ATCC 700699 (MRSA) stationary phase persister cells; experiment: Persister cell killing assay; settings: 64xMIC
molecule,measurement,setting,value
4-[4-[(3-chloroanilino)methyl]-3-(p-tolyl)pyrazol-1-yl]benzoic acid [Compound 44],MIC Sa23,[1],1.56 µg/mL
same,MIC Sal2,[2],1.56 µg/mL
same,MIC Sa91,[3],0.78 µg/mL
same,MIC Sa99,[4],0.78 µg/mL
same,MIC Sa92,[5],1.56 µg/mL
same,MIC Se,[6],3.12 µg/mL
same,MIC Bs,[7],0.78 µg/mL
same,MIC Ef21,[8],0.78 µg/mL
same,MIC Efl2,[9],12.5 µg/mL
4-[4-[(3-fluoroanilino)methyl]-3-(p-tolyl)pyrazol-1-yl]benzoic acid [Compound 42],MIC Sa23,[1],3.12 µg/mL
same,MIC Sal2,[2],3.12 µg/mL
same,MIC Sa91,[3],3.12 µg/mL
same,MIC Sa99,[4],3.12 µg/mL
same,MIC Sa92,[5],3.12 µg/mL
same,MIC Se,[6],6.25 µg/mL
same,MIC Bs,[7],1.56 µg/mL
same,MIC Ef21,[8],6.25 µg/mL
same,MIC Efl2,[9],25 µg/mL
4-[4-[(4-chloroanilino)methyl]-3-(p-tolyl)pyrazol-1-yl]benzoic acid [Compound 45],MIC Sa23,[1],1.56 µg/mL
same,MIC Sal2,[2],1.56 µg/mL
same,MIC Sa91,[3],1.56 µg/mL
same,MIC Sa99,[4],1.56 µg/mL
same,MIC Sa92,[5],1.56 µg/mL
same,MIC Se,[6],3.12 µg/mL
same,MIC Bs,[7],0.78 µg/mL
same,MIC Ef21,[8],1.56 µg/mL
same,MIC Efl2,[9],6.25 µg/mL
4-[4-[(4-fluoroanilino)methyl]-3-(p-tolyl)pyrazol-1-yl]benzoic acid [Compound 43],MIC Sa23,[1],6.25 µg/mL
same,MIC Sal2,[2],3.12 µg/mL
same,MIC Sa91,[3],6.25 µg/mL
same,MIC Sa99,[4],6.25 µg/mL
same,MIC Sa92,[5],12.5 µg/mL
same,MIC Se,[6],12.5 µg/mL
same,MIC Bs,[7],1.56 µg/mL
same,MIC Ef21,[8],6.25 µg/mL
same,MIC Efl2,[9],25 µg/mL
"O=C(O)c1ccc(-n2cc(CNc3ccccc3)c(-c3ccc(C(F)(F)F)cc3)n2)cc1 [Compound 41, 4-[4-(anilinomethyl)-3-[4-(trifluoromethyl)phenyl]pyrazol-1-yl]benzoic acid]",MIC,[10]; read-out: MIC value as low as,≥ 3.12 µg/mL
"O=C(O)c1ccc(-n2cc(CNc3cccc(Br)c3)c(-c3ccc(C(F)(F)F)cc3)n2)cc1 [Compound 46, 4-{4-[(3-bromoanilino)methyl]-3-[4-(trifluoromethyl)phenyl]-1H-pyrazol-1-yl}benzoic acid]",MIC,[10]; read-out: MIC value as low as,≥ 0.78 µg/mL
"O=C(O)c1ccc(-n2cc(CNc3ccc(Br)cc3)c(-c3ccc(C(F)(F)F)cc3)n2)cc1 [Compound 47, 4-[4-[(4-bromoanilino)methyl]-3-[4-(trifluoromethyl)phenyl]pyrazol-1-yl]benzoic acid]",MIC,[10]; read-out: MIC value as low as,≥ 0.78 µg/mL
"O=C(O)c1ccc(-n2cc(CNc3cccc(C(F)(F)F)c3)c(-c3ccc(C(F)(F)F)cc3)n2)cc1 [Compound 48, 4-[4-[[3-(trifluoromethyl)anilino]methyl]-3-[4-(trifluoromethyl)phenyl]pyrazol-1-yl]benzoic acid]",MIC,"[4]; Staphylococcus aureus, ATCC700699, read-out: MIC Sa99",0.39 µg/mL
same,antimicrobial activity (in words),[10],potent activity
"NS(=O)(=O)c1ccc(NCc2cn(-c3ccc(C(=O)O)cc3)nc2-c2ccc(C(F)(F)F)cc2)cc1 [Compound 49, 4-[4-[(4-sulfamoylanilino)methyl]-3-[4-(trifluoromethyl)phenyl]pyrazol-1-yl]benzoic acid]",antimicrobial activity (in words),[10],almost eliminated the activity
"O=C(O)c1ccc(-n2cc(CNc3cccc(OC(F)(F)F)c3)c(-c3ccc(C(F)(F)F)cc3)n2)cc1 [Compound 50, 4-[4-[[3-(trifluoromethoxy)anilino]methyl]-3-[4-(trifluoromethyl)phenyl]pyrazol-1-yl]benzoic acid]",MIC,[10]; read-out: MIC values,0.78 to 3.12 µg/mL
"Cc1ccc(NCc2cn(-c3ccc(C(=O)O)cc3)nc2-c2ccc(C(F)(F)F)cc2)cc1Cl [Compound 58, 4-[4-[(3-chloro-4-methyl-anilino)methyl]-3-[4-(trifluoromethyl)phenyl]pyrazol-1-yl]benzoic acid]",antimicrobial activity (in words),[10],inhibited the growth of tested bacteria efficiently
"O=C(O)c1ccc(-n2cc(CNc3ccc(Br)c(C(F)(F)F)c3)c(-c3ccc(C(F)(F)F)cc3)n2)cc1 [Compound 63, 4-[4-[[4-bromo-3-(trifluoromethyl)anilino]methyl]-3-[4-(trifluoromethyl)phenyl]pyrazol-1-yl]benzoic acid]",MIC,[9],1.56 µg/mL
"O=C(O)c1ccc(-n2cc(CNc3ccc(C(=O)O)c(C(F)(F)F)c3)c(-c3ccc(C(F)(F)F)cc3)n2)cc1 [Compound 67, 4-[[1-(4-carboxyphenyl)-3-[4-(trifluoromethyl)phenyl]pyrazol-4-yl]methylamino]-2-(trifluoromethyl)benzoic acid]",antimicrobial activity (in words),[10],eliminated the activity
"O=C(O)c1ccc(-n2cc(CNc3ccc(N4CCOCC4)c(C(F)(F)F)c3)c(-c3ccc(C(F)(F)F)cc3)n2)cc1 [Compound 68, 4-[4-[[4-morpholino-3-(trifluoromethyl)anilino]methyl]-3-[4-(trifluoromethyl)phenyl]pyrazol-1-yl]benzoic acid]",antimicrobial activity (in words),[10],highly potent
"O=C(O)c1ccc(-n2cc(CNc3ccc(Br)c(Cl)c3F)c(-c3ccc(C(F)(F)F)cc3)n2)cc1 [Compound 75, 4-[4-[(4-bromo-3-chloro-2-fluoro-anilino)methyl]-3-[4-(trifluoromethyl)phenyl]pyrazol-1-yl]benzoic acid]",MIC,[9],1.56 µg/mL
same,biofilm inhibition and destruction,[11],> 95%
"O=C(O)c1ccc(-n2cc(CNc3cc(F)c(C(F)(F)F)cc3F)c(-c3ccc(C(F)(F)F)cc3)n2)cc1 [Compound 76, 4-[4-[[2,5-difluoro-4-(trifluoromethyl)anilino]methyl]-3-[4-(trifluoromethyl)phenyl]pyrazol-1-yl]benzoic acid]",MIC,[9],3.12 µg/mL
"O=C(O)c1ccc(-n2cc(CNc3cc(Cl)c(O)c(Cl)c3)c(-c3ccc(C(F)(F)F)cc3)n2)cc1 [Compound 78, 4-[4-[(3,5-dichloro-4-hydroxy-anilino)methyl]-3-[4-(trifluoromethyl)phenyl]pyrazol-1-yl]benzoic acid]",antimicrobial activity (in words),[10],inactivity
"Cc1onc(-c2ccccc2)c1C(=O)N[C@@H]1C(=O)N2[C@@H]1SC(C)(C)[C@@H]2C(=O)O [Oxa, Oxacillin]",MIC,"[12]; E. faecalis 1088051, VRE",64 µg/mL
same,MIC,"[12]; E. faecalis 1091563, VRE",64 µg/mL
same,MIC,"[12]; E. faecalis 1091720, VRE",64 µg/mL
same,MIC,"[12]; E. faecalis 1094112, VRE",> 64 µg/mL
same,MIC,"[12]; E. faecalis 1100440, VRE",> 64 µg/mL
same,MIC,"[13]; E. faecium 1088168, VRE",> 64 µg/mL
same,MIC,"[13]; E. faecium 1088228, VRE",> 64 µg/mL
same,MIC,"[13]; E. faecium 1088925, VRE",> 64 µg/mL
same,MIC,"[13]; E. faecium 1089544, VRE",> 64 µg/mL
same,MIC,"[13]; E. faecium 1091282, VRE",> 64 µg/mL
same,MIC,"[14]; S. aureus 1088064, MRSA",64 µg/mL
same,MIC,"[14]; S. aureus 1088610, MRSA",64 µg/mL
same,MIC,"[14]; S. aureus 1088888, MRSA",> 64 µg/mL
same,MIC,"[14]; S. aureus 1089106, MRSA",64 µg/mL
O=C(O)c1cn(C2CC2)c2cc(N3CCNCC3)c(F)cc2c1=O [ciprofloxacin],passage at which resistance started to develop,[15],7 passage
same,fold more resistant,[15]; within two weeks of the start,16 fold
same,fold more resistant,[16],16 fold
"CNC(C)C1CCC(N)C(OC2C(N)CC(N)C(OC3OCC(C)(O)C(NC)C3O)C2O)O1 (stereo not drawn) [gentamicin, reference compound]",effect on viability of MRSA persisters (in words),[17],did not affect the viability
